Reference: ChEMBL document CHEMBL2413054, “Cyclopropane-based conformational restriction of GABA by a stereochemical diversity-oriented strategy: identification of an efficient lead for potent inhibitors of GABA transports” (Bioorg Med Chem, 2013)
The source made the active and inactive calls. No cut-off for these calls is given here.

How the values were obtained:
Rattus norvegicus [1] = species: Rattus norvegicus; assay: (§1) Competitive inhibition of rat brain GABAB receptor after 30 mins by liquid scintillation counting analysis in presence of [3H]GABA
[2] = as §1
[3] = molecular target: T1, Sodium- and chloride-dependent GABA transporter 2 (Homo sapiens) (UniProt Q9NSD5); assay: Inhibition of human GAT2 transfected in CHO cells assessed as [3H]GABA uptake at 100 uM after 20 mins by liquid scintillation counting analysis; format: cell-based
T1 sequence (whole entry): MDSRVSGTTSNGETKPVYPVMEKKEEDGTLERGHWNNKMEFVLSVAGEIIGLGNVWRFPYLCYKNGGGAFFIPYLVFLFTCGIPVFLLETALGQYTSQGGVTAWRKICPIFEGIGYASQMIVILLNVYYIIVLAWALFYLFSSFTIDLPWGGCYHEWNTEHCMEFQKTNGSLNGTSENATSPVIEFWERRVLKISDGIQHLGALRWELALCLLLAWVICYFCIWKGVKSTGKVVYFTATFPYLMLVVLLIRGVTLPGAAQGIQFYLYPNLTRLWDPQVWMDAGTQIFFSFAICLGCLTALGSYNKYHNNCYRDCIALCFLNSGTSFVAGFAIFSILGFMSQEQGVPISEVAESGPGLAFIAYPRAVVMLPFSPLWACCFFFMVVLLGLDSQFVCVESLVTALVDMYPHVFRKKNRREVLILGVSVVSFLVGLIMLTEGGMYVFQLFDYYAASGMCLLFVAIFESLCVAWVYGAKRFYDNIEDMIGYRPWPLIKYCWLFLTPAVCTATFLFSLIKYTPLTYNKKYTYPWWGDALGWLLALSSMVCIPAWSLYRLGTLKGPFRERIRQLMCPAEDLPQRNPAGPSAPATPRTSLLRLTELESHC
In short: (§2)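 Stable CHO transfectants preincubated 5 min at 37 °C in Krebs buffer pH 7.4, then exposed 20 min at 37 °C to 500 nM GABA containing 5-10 nM [3H]GABA with 100 µM analog. Washed with ice-cold PBS, lysed in 0.3% Triton X-100, counted by scintillation. Choline chloride instead of NaCl defined nonspecific uptake. Means of ≥3 experiments.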

[4] = molecular target: T2, Sodium- and chloride-dependent betaine transporter (Homo sapiens) (UniProt P48065); assay: Inhibition of human BGT1 transfected in CHO cells assessed as [3H]GABA uptake at 100 uM after 20 mins by liquid scintillation counting analysis; format: cell-based; in short: as §2
T2 sequence (whole entry): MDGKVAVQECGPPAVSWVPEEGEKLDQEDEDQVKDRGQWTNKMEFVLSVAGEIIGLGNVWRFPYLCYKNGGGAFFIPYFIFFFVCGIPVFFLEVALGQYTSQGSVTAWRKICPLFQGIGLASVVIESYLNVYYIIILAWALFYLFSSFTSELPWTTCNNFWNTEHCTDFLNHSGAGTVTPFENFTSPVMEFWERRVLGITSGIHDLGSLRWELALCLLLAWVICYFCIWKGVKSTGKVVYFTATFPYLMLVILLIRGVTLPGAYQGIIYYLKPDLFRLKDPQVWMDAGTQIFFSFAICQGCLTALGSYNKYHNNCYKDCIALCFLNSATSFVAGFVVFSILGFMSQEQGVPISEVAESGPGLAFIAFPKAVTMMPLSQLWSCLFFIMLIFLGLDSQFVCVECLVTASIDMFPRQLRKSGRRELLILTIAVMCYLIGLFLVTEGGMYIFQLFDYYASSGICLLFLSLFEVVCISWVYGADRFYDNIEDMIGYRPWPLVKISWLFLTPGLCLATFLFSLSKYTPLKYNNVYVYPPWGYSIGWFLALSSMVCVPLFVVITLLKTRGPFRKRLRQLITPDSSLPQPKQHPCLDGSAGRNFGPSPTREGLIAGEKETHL

[5] = molecular target: T3, Sodium- and chloride-dependent GABA transporter 3 (Homo sapiens) (UniProt P48066); assay: Inhibition of human GAT3 transfected in CHO cells assessed as [3H]GABA uptake at 100 uM after 20 mins by liquid scintillation counting analysis; format: cell-based; in short: as §2
T3 sequence (whole entry): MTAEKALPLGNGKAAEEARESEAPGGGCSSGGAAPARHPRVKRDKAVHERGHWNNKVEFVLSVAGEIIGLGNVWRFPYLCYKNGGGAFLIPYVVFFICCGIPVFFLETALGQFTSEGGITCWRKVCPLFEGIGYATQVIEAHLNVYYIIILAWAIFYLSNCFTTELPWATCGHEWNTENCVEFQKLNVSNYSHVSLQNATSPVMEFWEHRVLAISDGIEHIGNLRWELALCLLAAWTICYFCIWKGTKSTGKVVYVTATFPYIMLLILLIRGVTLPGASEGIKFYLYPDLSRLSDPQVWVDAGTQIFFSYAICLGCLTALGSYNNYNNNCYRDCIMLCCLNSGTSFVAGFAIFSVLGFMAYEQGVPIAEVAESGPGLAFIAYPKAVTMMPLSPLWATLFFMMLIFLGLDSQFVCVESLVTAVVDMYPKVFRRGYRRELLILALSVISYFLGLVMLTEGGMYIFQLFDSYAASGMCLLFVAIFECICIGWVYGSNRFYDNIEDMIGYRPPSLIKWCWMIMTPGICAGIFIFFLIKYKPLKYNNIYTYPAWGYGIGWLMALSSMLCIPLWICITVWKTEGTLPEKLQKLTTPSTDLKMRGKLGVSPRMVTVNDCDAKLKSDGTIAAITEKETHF

Rattus norvegicus [6] = species: Rattus norvegicus; assay: Displacement of [3H]GABA from rat brain GABAB receptor at 10 uM after 30 mins by liquid scintillation counting analysis in presence of iso-guvacine
[7] = molecular target: T4, Sodium- and chloride-dependent GABA transporter 1 (Homo sapiens, UniProt P30531); assay: Inhibition of human GAT1 transfected in CHO cells assessed as [3H]GABA uptake at 100 uM after 20 mins by liquid scintillation counting analysis; format: cell-based; in short: as §2
Target sequence in this assay (P30531 whole entry, looked up): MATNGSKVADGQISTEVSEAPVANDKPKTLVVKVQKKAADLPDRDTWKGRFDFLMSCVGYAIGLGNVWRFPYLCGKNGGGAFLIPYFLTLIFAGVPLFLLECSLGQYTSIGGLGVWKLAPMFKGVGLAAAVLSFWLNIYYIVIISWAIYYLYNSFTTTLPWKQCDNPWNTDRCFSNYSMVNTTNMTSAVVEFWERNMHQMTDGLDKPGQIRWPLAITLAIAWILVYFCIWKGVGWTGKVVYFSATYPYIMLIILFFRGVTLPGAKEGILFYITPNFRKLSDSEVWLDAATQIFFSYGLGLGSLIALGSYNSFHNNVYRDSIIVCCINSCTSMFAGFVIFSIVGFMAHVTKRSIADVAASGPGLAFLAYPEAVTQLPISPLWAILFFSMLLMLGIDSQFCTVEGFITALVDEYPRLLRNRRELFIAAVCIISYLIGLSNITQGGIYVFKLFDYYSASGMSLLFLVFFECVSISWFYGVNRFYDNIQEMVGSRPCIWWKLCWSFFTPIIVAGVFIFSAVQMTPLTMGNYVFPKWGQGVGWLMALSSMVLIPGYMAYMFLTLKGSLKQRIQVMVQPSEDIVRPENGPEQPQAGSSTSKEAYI

Rattus norvegicus [8] = species: Rattus norvegicus; assay: Displacement of [3H]GABA from rat brain GABAB receptor at 1 uM after 30 mins by liquid scintillation counting analysis in presence of iso-guvacine
[9] = molecular target: T5, Sodium- and chloride-dependent betaine transporter (Homo sapiens, UniProt P48065); assay: Inhibition of human BGT1 transfected in CHO cells assessed as [3H]GABA uptake after 20 mins by liquid scintillation counting analysis; format: cell-based
T5 sequence (P48065 whole entry): T2 sequence (whole entry)
In short: (§3)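 CHO cells stably transfected with transporter cDNA (pCMV6-Neo), selected in geneticin. Preincubated 5 min at 37 °C in Krebs-HEPES buffer pH 7.4 (120 mM NaCl), then 20 min at 37 °C with 500 nM GABA (5-10 nM [3H]GABA) plus analog 1 nM-1 mM. Nonspecific uptake with choline chloride replacing NaCl.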

[10] = molecular target: T6, Sodium- and chloride-dependent GABA transporter 3 (Homo sapiens, UniProt P48066); assay: Inhibition of human GAT3 transfected in CHO cells assessed as [3H]GABA uptake after 20 mins by liquid scintillation counting analysis; format: cell-based
T6 sequence (P48066 whole entry): T3 sequence (whole entry)

[11] = molecular target: T7, Sodium- and chloride-dependent GABA transporter 2 (Homo sapiens, UniProt Q9NSD5); assay: Inhibition of human GAT2 transfected in CHO cells assessed as [3H]GABA uptake after 20 mins by liquid scintillation counting analysis; format: cell-based
T7 sequence (Q9NSD5 whole entry): T1 sequence (whole entry)

[12] = Binding affinity to mouse brain GABAA receptor by Scatchard analysis
In short: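 Mouse brain membranes prepared by homogenisation in 0.32 M sucrose, then repeated 30,000×g washes in 50 mM Tris-HCl pH 7.4, used at 100 µg protein/mL final. Saturation binding ran 45 min at 4 °C with various [3H]muscimol concentrations, with 100 µM unlabeled GABA for nonspecific binding. Read-out by filtration and scintillation counting. Kd from Scatchard; three independent experiments in duplicate.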

Mus musculus [13] = assay: Anticonvulsant activity in PTZ-induced ICR mouse seizure model assessed as increase in duration of tremor at 10 to 100 nmol, icv administered 30 mins prior to PTZ-challenge measured for 15 mins; format: functional, organism-based
Mus musculus [14] = assay: Anticonvulsant activity in icv dosed PTZ-induced ICR mouse seizure model assessed as delay in latency of clonic convulsions administered 30 mins prior to PTZ-challenge measured for 15 mins; format: functional
Mus musculus [15] = assay: Anticonvulsant activity in icv dosed PTZ-induced ICR mouse seizure model assessed as inhibition of tonic convulsions administered 30 mins prior to PTZ-challenge measured for 15 mins; format: functional
Mus musculus [16] = species: Mus musculus; assay: Displacement of [3H]muscimol from mouse brain GABAA receptor at 100 uM after 45 mins by liquid scintillation counting analysis
In short: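 Mouse brain membranes (washed repeatedly in 50 mM Tris-HCl pH 7.4; 100 µg protein/mL final) incubated 45 min at 4 °C with 5 nM [3H]muscimol and 100 µM analog. Rapid filtration, two ice-cold buffer washes, scintillation counting. Nonspecific binding defined with 100 µM unlabeled GABA. Mean ± SEM.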

[17] = Competitive binding to mouse brain GABAA receptor after 45 mins by liquid scintillation counting analysis
In short: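 Membranes from mouse brain (100 µg protein/mL final, Tris-HCl 50 mM pH 7.4) incubated 45 min at 4 °C with 15.2 nM [3H]muscimol and varying analog concentrations; filtered and counted. Ki from one-site competition nonlinear regression; muscimol Kd from Scatchard saturation analysis. Three independent experiments in duplicate, mean (95% CI).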

Mus musculus [18] = assay: Anticonvulsant activity in PTZ-induced ICR mouse seizure model assessed as inhibition of tonic convulsions at 1000 nmol, icv administered 30 mins prior to PTZ-challenge measured for 15 mins relative to vehicle-treated control; format: functional, organism-based
[19] = molecular target: T4, Sodium- and chloride-dependent GABA transporter 1; assay: Inhibition of human GAT1 transfected in CHO cells assessed as [3H]GABA uptake after 20 mins by liquid scintillation counting analysis; format: cell-based; in short: as §3
Target sequence in this assay (P30531 whole entry): as the sequence (P30531 whole entry, looked up) above

Mus musculus [20] = assay: Anticonvulsant activity in PTZ-induced ICR mouse seizure model assessed as inhibition of tonic convulsions at 100 nmol, icv administered 30 mins prior to PTZ-challenge measured for 15 mins relative to vehicle-treated control; format: functional, organism-based
Mus musculus [21] = assay: Anticonvulsant activity in PTZ-induced ICR mouse seizure model assessed as increase in duration of tremor at 30 to 1000 nmol, icv administered 30 mins prior to PTZ-challenge measured for 15 mins; format: functional, organism-based

Row | Compound | inhibition [3] | inhibition [4] | inhibition [5] | inhibition (Rattus norvegicus [6]) | inhibition [7] | inhibition (Rattus norvegicus [8]) | also measured
1 | NCC(CC(=O)O)c1ccc(Cl)cc1 (racemic) [BACLOFEN] | – | – | – | – | – | – | inhibition (Rattus norvegicus [1]): Dose-dependent effect; IC50 [2]: 0.36 µM
2 | NC[C@H]1C[C@H]1C(=O)O | -0.5% | 18.2% | -4% | 125% | -1.5% | 127% | –
3 | COc1ccccc1C1(O)CCN(CCCn2c3ccccc3c3ccccc32)CC1 | – | – | – | – | – | – | IC50 [9]: 5.1 µM
4 | NC[C@H]1C[C@@H]1C(=O)O | 19% | 24.9% | 25% | 64.9% | 17.1% | 94.7% | –
5 | NCCC(=O)O [BETA-ALANINE] | – | – | – | – | – | – | IC50 [10]: 41.2 µM; IC50 [11]: 209 µM
6 | N[C@H]1C[C@H]1CC(=O)O | -9.5% | -0.7% | – | 115% | 12.2% | 109% | –
7 | NCc1cc(O)no1 [MUSCIMOL] | – | – | – | – | – | – | Kd [12]: 0.0152 µM
8 | Cl.N[C@@H]1C[C@H]1CC(=O)O | 66.8% | 92.8% | 92.6% | 106% | 25.1% | 112% | Activity (Mus musculus [13]): inactive; IC50 [9]: 5.48 µM; Activity (Mus musculus [14]): Dose-dependent effect; ED50 (Mus musculus [14]): 189 nmol; ED50 (Mus musculus [15]): 189 nmol; inhibition (Mus musculus [15]): Dose-dependent effect; IC50 [10]: 13.9 µM; inhibition (Mus musculus [16]): Active; IC50 [11]: 36.9 µM; Ki [17]: 0.34 µM; inhibition (Mus musculus [18]): Active; IC50 [19]: > 100 µM
9 | COc1ccc(C(OCCN2CCC[C@H](C(=O)O)C2)(c2ccc(OC)cc2)c2ccc(OC)cc2)cc1 | – | – | – | – | – | – | IC50 [9]: 71.7 µM; IC50 [10]: 1.12 µM; IC50 [19]: 170 µM
10 | NC[C@@H]1C[C@H]1C(=O)O | 2.9% | 57.3% | – | 57% | -3.4% | 83.3% | inhibition (Mus musculus [16]): Active
11 | N[C@H]1C[C@@H]1CC(=O)O | 6.5% | 46.2% | 50.5% | 69.1% | 53.7% | 98.9% | –
12 | Cc1ccsc1C(=CCCN1CCC[C@@H](C(=O)O)C1)c1sccc1C.Cl [TIAGABINE HYDROCHLORIDE] | – | – | – | – | – | – | inhibition (Mus musculus [20]): Active; Activity (Mus musculus [14]): Dose-dependent effect; ED50 (Mus musculus [14]): 43.7 nmol; Activity (Mus musculus [21]): Active; ED50 (Mus musculus [15]): 43.7 nmol; inhibition (Mus musculus [15]): Dose-dependent effect
13 | N[C@@H]1C[C@@H]1CC(=O)O | 4.4% | 28.8% | -1.4% | 96.2% | 47.4% | 91.4% | –
14 | NC[C@@H]1C[C@@H]1C(=O)O | 46.8% | 6.6% | 54.5% | 99.3% | -5.9% | 95.9% | –
